Measured values taken from ChEMBL document CHEMBL1255376, “Comparative surveillance study of telavancin activity against recently collected gram-positive clinical isolates from across the United States” (2008).
Values after ≈ are worked out from the molar mass of the structure shown.

Key:
Format in all cases: functional
[1] = test system: Staphylococcus; experiment: Antibacterial activity against methicillin-susceptible coagulase-negative unspeciated Staphylococcus clinical isolate by broth microdilution method
Outline: (§1)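 MICs by CLSI broth microdilution in frozen trays pre-loaded with serial dilutions of each agent. Quality-control strains run in parallel: E. faecalis ATCC 29212 and ATCC 51299, S. aureus ATCC 29213, S. pneumoniae ATCC 49619. Comparator susceptibility categories follow CLSI breakpoints. Methicillin resistance in staphylococci assigned from the oxacillin MIC.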

[2] = Antibacterial activity against Streptococcus sp. Group G clinical isolate by broth microdilution method
Outline: (§2)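 MIC by CLSI broth microdilution in frozen microtiter trays holding serial dilutions of each agent, prepared from standard laboratory powders. E. faecalis ATCC 29212 and ATCC 51299, S. aureus ATCC 29213 and S. pneumoniae ATCC 49619 run in parallel as quality-control strains. Comparator susceptibility interpreted with CLSI breakpoints.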

[3] = test system: Staphylococcus xylosus; experiment: Antibacterial activity against methicillin-resistant coagulase-negative Staphylococcus xylosus clinical isolate by broth microdilution method; outline: as §1
[4] = Antibacterial activity against Streptococcus sp. Group C clinical isolate by broth microdilution method; outline: as §2
[5] = test system: Staphylococcus capitis; experiment: Antibacterial activity against methicillin-susceptible coagulase-negative Staphylococcus capitis clinical isolate by broth microdilution method; outline: as §1
[6] = test system: Enterococcus faecalis; experiment: Antibacterial activity against vancomycin- and teichoplanin-nonsusceptible Enterococcus faecalis clinical isolate by broth microdilution method; outline: as §1
[7] = test system: Streptococcus mitis; experiment: Antibacterial activity against Streptococcus mitis clinical isolate by broth microdilution method; outline: as §2
[8] = test system: Enterococcus faecium; experiment: Antibacterial activity against vancomycin-resistant and teichoplanin-susceptible Enterococcus faecium clinical isolate by broth microdilution method; outline: as §1
[9] = test system: Streptococcus sp.; experiment: Antibacterial activity against Streptococcus sp. Group F clinical isolate by broth microdilution method
Outline: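 MIC by CLSI broth microdilution in frozen microtiter trays holding serial dilutions of each agent, prepared from standard laboratory powders. Comparator susceptibility interpreted with CLSI breakpoints.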

[10] = test system: Streptococcus oralis; experiment: Antibacterial activity against Streptococcus oralis clinical isolate by broth microdilution method; outline: as §2
[11] = test system: Staphylococcus warneri; experiment: Antibacterial activity against methicillin-resistant coagulase-negative Staphylococcus warneri clinical isolate by broth microdilution method; outline: as §1
[12] = test system: Mammaliicoccus sciuri; experiment: Antibacterial activity against methicillin-susceptible coagulase-negative Staphylococcus sciuri clinical isolate by broth microdilution method; outline: as §1
[13] = test system: Streptococcus sanguinis; experiment: Antibacterial activity against Streptococcus sanguinis clinical isolate by broth microdilution method; outline: as §2
[14] = test system: Staphylococcus; experiment: Antibacterial activity against daptomycin-nonsusceptible coagulase-negative Staphylococcus isolate 1285835 by broth microdilution method; outline: as §2
[15] = test system: Streptococcus intermedius; experiment: Antibacterial activity against Streptococcus intermedius clinical isolate by broth microdilution method; outline: as §2
[16] = test system: Enterococcus faecium; experiment: Antibacterial activity against vancomycin- and teichoplanin-nonsusceptible Enterococcus faecium clinical isolate by broth microdilution method; outline: as §1
[17] = test system: Staphylococcus saprophyticus; experiment: Antibacterial activity against methicillin-susceptible coagulase-negative Staphylococcus saprophyticus clinical isolate by broth microdilution method; outline: as §1
[18] = test system: Streptococcus pyogenes; experiment: Antibacterial activity against Streptococcus pyogenes clinical isolate by broth microdilution method; outline: as §2
[19] = test system: Staphylococcus epidermidis; experiment: Antibacterial activity against methicillin-resistant coagulase-negative Staphylococcus epidermidis clinical isolate by broth microdilution method; outline: as §1
[20] = test system: Enterococcus faecium; experiment: Antibacterial activity against vancomycin-susceptible Enterococcus faecium clinical isolate by broth microdilution method; outline: as §2
[21] = test system: Staphylococcus aureus; experiment: Antibacterial activity against daptomycin-nonsusceptible Staphylococcus aureus isolate 1171055 by broth microdilution method; outline: as §1
[22] = test system: Staphylococcus hominis; experiment: Antibacterial activity against methicillin-susceptible coagulase-negative Staphylococcus hominis clinical isolate by broth microdilution method; outline: as §1
[23] = test system: Staphylococcus cohnii; experiment: Antibacterial activity against methicillin-resistant coagulase-negative Staphylococcus cohnii clinical isolate by broth microdilution method; outline: as §1

## CCCCCCCCCC(=O)N[C@@H](Cc1c[nH]c2ccccc12)C(=O)N[C@H](CC(N)=O)C(=O)N[C@@H](CC(=O)O)C(=O)N[C@@H]1C(=O)NCC(=O)N[C@@H](CCCN)C(=O)N[C@@H](CC(=O)O)C(=O)N[C@H](C)C(=O)N[C@@H](CC(=O)O)C(=O)NCC(=O)N[C@H](CO)C(=O)N[C@@H]([C@H](C)CC(=O)O)C(=O)N[C@@H](CC(=O)c2ccccc2N)C(=O)O[C@@H]1C
[1]
  MIC50: 0.5 µg/mL (≈ 0.309 µM)
  MIC90: 1 µg/mL (≈ 0.617 µM)
[2]
  MIC50: 0.06 µg/mL (≈ 0.037 µM)
  MIC90: 0.25 µg/mL (≈ 0.154 µM)
[3]
  MIC50: 0.5 µg/mL (≈ 0.309 µM)
  MIC90: 1 µg/mL (≈ 0.617 µM)
[4]
  MIC50: 0.06 µg/mL (≈ 0.037 µM)
  MIC90: 0.25 µg/mL (≈ 0.154 µM)
[5]
  MIC50: 0.5 µg/mL (≈ 0.309 µM)
  MIC90: 1 µg/mL (≈ 0.617 µM)
[6]
  MIC: 0.5 µg/mL (≈ 0.309 µM)
  MIC50: 0.5 µg/mL (≈ 0.309 µM)
  MIC90: 1 µg/mL (≈ 0.617 µM)
[7]
  MIC50: 0.25 µg/mL (≈ 0.154 µM)
  MIC90: 1 µg/mL (≈ 0.617 µM)
[8]
  MIC50: 2 µg/mL (≈ 1.23 µM)
  MIC90: 4 µg/mL (≈ 2.47 µM)
[9]
  MIC50: 0.06 µg/mL (≈ 0.037 µM)
  MIC90: 0.25 µg/mL (≈ 0.154 µM)
[10]
  MIC50: 0.25 µg/mL (≈ 0.154 µM)
  MIC90: 1 µg/mL (≈ 0.617 µM)
[11]
  MIC50: 0.5 µg/mL (≈ 0.309 µM)
  MIC90: 1 µg/mL (≈ 0.617 µM)
[12]
  MIC50: 0.5 µg/mL (≈ 0.309 µM)
  MIC90: 1 µg/mL (≈ 0.617 µM)
[13]
  MIC50: 0.25 µg/mL (≈ 0.154 µM)
  MIC90: 1 µg/mL (≈ 0.617 µM)
[14]
  MIC: > 1 µg/mL
[15]
  MIC50: 0.25 µg/mL (≈ 0.154 µM)
  MIC90: 1 µg/mL (≈ 0.617 µM)
[16]
  MIC50: 2 µg/mL (≈ 1.23 µM)
  MIC90: 4 µg/mL (≈ 2.47 µM)
[17]
  MIC50: 0.5 µg/mL (≈ 0.309 µM)
  MIC90: 1 µg/mL (≈ 0.617 µM)
[18]
  MIC50: 0.06 µg/mL (≈ 0.037 µM)
  MIC90: 0.06 µg/mL (≈ 0.037 µM)
[19]
  MIC50: 0.5 µg/mL (≈ 0.309 µM)
  MIC90: 1 µg/mL (≈ 0.617 µM)
[20]
  MIC50: 2 µg/mL (≈ 1.23 µM)
  MIC90: 4 µg/mL (≈ 2.47 µM)
[21]
  MIC: > 1 µg/mL
[22]
  MIC50: 0.5 µg/mL (≈ 0.309 µM)
  MIC90: 1 µg/mL (≈ 0.617 µM)
[23]
  MIC50: 0.5 µg/mL (≈ 0.309 µM)
  MIC90: 1 µg/mL (≈ 0.617 µM)
